The source made the active and inactive calls. No cut-off for these calls is given here.
Key:
[1] = Volume of distribution at steady state in Sprague-Dawley rat at 1 mg/kg, iv; format: ADME, organism-based; parameters: dose 1 mg/kg, route intravenous; settings: in vivo, read-out: Vdss
Summary of the method: (§1)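 Male Sprague–Dawley rats given 1 mg/kg iv via femoral vein as DMSO solution or 10 mg/kg by oral gavage as OraPlus suspension, pH adjusted to 2.0–2.2 with methanesulfonic acid. Serial jugular blood over 12–24 h; plasma protein-precipitated with acetonitrile, quantified by LC-MS/MS (MRM) with internal standard; noncompartmental parameters.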

[2] = target: Vascular endothelial growth factor receptor 1 (Homo sapiens, UniProt P17948); assay: Inhibition of human VEGFR1
[3] = Oral bioavailability in Sprague-Dawley rat at 2 mg/kg; format: ADME, organism-based; settings: in vivo
Summary of the method: (§2)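 Male Sprague–Dawley rats dosed iv at 0.5 mg/kg as DMSO solution or po at 2 mg/kg as suspension in 100% OraPlus. Serial jugular blood, plasma LC-MS/MS quantitation, noncompartmental analysis.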

[4] = Tmax in Sprague-Dawley rat at 2 mg/kg, po; format: ADME, organism-based; parameters: dose 2 mg/kg, route oral; settings: in vivo; summary of the method: as §2
[5] = AUC (0 to infinity) in Sprague-Dawley rat at 2 mg/kg, po; format: ADME, organism-based; parameters: time infinity, dose 2 mg/kg, route oral; settings: plasma
Summary of the method: (§3)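 Male Sprague–Dawley rats dosed iv via femoral vein as DMSO solution (1 or 0.5 mg/kg) or po by gavage as OraPlus suspension (pH 2.0–2.2 with methanesulfonic acid; 10 or 2 mg/kg). Serial jugular blood over 12–24 h; plasma acetonitrile precipitation, LC-MS/MS (MRM) with internal standard; noncompartmental parameters.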

Mus musculus [6] = assay: Inhibition of VEGF-induced vascular permeability in HEK293 cells expressing mouse recombinant VEGF implanted in CD1 nu/nu mouse assessed as Matrigel plug at 3 mg/kg, po after 6 hrs; format: functional, organism-based; parameters: dose 3 mg/kg
Summary of the method: (§4)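 HEK293 cells expressing murine VEGF (or vector) suspended in Matrigel, injected sc ventrally into CD-1 nu/nu mice. At 24 h, single oral gavage dose as OraPlus suspension; 6 h later Evans blue quantified in 1 cm2 skin over plug; plasma level taken at 6 h; n = 5/group.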

HUVEC [7] = assay: Selectivity of IC50 for VEGF-induced proliferation over IC50 for bFGF-induced proliferation of HUVEC; format: functional, Homo sapiens
Summary of the method: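 HUVECs were seeded at 3000 cells/well in DMEM/10% FBS with pen/strep and cultured for 22 h. They were preincubated 2 h with serially diluted compound, then stimulated with 50 ng/mL VEGF or 20 ng/mL bFGF for 72 h at 37 °C, 5% CO2. Cells were washed, frozen at -70 °C and stained with CyQuant. IC50s came from a four-parameter logistic fit, averaged over ≥2 experiments; the VEGF IC50 was compared against the bFGF IC50.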

[8] = Half life in Sprague-Dawley rat at 1 mg/kg, iv; format: ADME, organism-based; parameters: dose 1 mg/kg, route intravenous; settings: in vivo; summary of the method: as §3
Liver microsomes [9] = assay: Metabolic stability assessed as covalent binding in presence of NADPH in human liver microsomes at 10 uM after 1 hr; format: ADME, Microsome
Summary of the method: (§5)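 14C-labelled compound at 10 µM with human or rat liver microsomes (1 mg/mL) in 0.1 M potassium phosphate pH 7.4, with or without 1 mM NADPH and 1 mM glutathione, 60 min; quenched with ice-cold acetonitrile. Pellet washed with 80% methanol and ethanol/ether, solubilized, protein by BCA, radioactivity by scintillation counting.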

[10] = target: Tyrosine-protein kinase Lck (Homo sapiens, UniProt P06239); assay: Inhibition of Lck
Sequence of Tyrosine-protein kinase Lck (P06239 whole entry): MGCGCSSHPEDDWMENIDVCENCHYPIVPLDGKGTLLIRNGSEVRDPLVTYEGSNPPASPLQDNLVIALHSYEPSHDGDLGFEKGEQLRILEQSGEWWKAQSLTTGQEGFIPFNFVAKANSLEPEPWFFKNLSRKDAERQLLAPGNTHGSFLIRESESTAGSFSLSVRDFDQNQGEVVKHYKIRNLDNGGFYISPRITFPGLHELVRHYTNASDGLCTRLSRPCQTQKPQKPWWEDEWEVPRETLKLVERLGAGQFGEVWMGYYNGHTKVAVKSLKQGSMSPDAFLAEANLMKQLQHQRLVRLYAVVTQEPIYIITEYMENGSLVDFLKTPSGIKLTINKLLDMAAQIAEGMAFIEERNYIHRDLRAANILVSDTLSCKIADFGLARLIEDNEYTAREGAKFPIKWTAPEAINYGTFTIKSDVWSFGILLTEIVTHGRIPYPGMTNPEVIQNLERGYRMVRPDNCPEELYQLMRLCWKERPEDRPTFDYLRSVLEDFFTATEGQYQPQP

Aurora kinase B = Aurora kinase B (Homo sapiens, UniProt Q96GD4); assay: Inhibition of Aurora B
Sequence of Aurora kinase B (Q96GD4 whole entry): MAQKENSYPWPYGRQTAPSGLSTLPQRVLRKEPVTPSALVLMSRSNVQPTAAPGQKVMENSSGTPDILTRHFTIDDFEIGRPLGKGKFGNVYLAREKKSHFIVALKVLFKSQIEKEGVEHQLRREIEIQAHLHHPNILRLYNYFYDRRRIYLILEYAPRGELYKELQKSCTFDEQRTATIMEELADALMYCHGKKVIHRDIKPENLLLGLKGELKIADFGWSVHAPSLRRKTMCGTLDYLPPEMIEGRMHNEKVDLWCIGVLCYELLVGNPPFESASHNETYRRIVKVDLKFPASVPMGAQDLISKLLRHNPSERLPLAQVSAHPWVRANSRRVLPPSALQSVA

[11] = Intrinsic clearance in rat liver microsomes at 1 uM; format: ADME, Microsome; settings: read-out: Stability
Summary of the method: (§6)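 Human or rat liver microsomes (0.25 mg protein/mL) with 1 mM NADPH, 2 mM MgCl2 in 50 mM potassium phosphate pH 7.4 at 37 °C; compound 1 µM final. Sampled 0–40 min into acetonitrile, LC-MS/MS; ln % remaining vs time slope gives T1/2; CLint = (0.693/T1/2)/0.25 mg/mL.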

[12] = target: Hepatocyte growth factor receptor (Homo sapiens, UniProt P08581); assay: Inhibition of c-Met
Sequence of Hepatocyte growth factor receptor (P08581 whole entry): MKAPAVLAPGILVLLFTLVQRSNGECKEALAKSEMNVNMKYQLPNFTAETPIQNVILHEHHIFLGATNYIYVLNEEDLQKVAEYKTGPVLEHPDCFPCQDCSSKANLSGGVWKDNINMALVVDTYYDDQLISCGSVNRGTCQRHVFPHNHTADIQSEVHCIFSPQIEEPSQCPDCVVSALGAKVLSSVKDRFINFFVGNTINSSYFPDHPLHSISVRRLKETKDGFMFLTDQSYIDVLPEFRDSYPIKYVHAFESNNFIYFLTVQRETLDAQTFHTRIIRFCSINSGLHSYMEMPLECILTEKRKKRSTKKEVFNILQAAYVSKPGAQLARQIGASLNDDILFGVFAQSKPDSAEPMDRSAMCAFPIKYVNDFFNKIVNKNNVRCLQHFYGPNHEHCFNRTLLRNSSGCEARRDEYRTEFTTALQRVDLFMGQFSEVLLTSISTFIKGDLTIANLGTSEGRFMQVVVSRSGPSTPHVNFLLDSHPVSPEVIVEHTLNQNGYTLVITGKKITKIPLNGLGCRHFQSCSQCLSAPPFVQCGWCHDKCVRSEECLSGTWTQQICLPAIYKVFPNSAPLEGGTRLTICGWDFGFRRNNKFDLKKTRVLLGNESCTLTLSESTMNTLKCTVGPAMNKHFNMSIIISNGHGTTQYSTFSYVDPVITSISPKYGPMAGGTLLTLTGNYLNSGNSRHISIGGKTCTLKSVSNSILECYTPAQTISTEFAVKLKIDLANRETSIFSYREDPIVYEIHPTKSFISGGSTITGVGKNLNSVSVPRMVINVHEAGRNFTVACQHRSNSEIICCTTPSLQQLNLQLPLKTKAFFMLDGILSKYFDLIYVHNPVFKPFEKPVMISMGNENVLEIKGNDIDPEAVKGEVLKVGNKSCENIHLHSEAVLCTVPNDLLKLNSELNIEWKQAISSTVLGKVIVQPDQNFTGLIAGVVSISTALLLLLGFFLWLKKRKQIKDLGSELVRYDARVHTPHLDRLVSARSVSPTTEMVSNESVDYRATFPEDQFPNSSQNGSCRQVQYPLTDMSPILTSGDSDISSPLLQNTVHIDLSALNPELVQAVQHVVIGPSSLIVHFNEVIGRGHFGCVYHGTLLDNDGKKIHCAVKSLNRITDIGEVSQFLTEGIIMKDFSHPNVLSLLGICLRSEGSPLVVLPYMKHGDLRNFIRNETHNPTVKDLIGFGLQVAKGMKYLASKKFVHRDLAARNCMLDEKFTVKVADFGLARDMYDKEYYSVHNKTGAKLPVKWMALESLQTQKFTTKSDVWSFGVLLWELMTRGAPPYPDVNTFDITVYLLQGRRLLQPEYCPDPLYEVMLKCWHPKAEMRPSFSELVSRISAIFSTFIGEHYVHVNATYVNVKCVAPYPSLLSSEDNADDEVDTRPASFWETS

[13] = Cmax in VEGF-soaked disk implanted in Sprague-Dawley rat; format: ADME, organism-based; settings: in vivo
Angiopoietin-1 receptor = Angiopoietin-1 receptor (Homo sapiens, UniProt Q02763); assay: Inhibition of Tie2
Sequence of Angiopoietin-1 receptor (Q02763 whole entry): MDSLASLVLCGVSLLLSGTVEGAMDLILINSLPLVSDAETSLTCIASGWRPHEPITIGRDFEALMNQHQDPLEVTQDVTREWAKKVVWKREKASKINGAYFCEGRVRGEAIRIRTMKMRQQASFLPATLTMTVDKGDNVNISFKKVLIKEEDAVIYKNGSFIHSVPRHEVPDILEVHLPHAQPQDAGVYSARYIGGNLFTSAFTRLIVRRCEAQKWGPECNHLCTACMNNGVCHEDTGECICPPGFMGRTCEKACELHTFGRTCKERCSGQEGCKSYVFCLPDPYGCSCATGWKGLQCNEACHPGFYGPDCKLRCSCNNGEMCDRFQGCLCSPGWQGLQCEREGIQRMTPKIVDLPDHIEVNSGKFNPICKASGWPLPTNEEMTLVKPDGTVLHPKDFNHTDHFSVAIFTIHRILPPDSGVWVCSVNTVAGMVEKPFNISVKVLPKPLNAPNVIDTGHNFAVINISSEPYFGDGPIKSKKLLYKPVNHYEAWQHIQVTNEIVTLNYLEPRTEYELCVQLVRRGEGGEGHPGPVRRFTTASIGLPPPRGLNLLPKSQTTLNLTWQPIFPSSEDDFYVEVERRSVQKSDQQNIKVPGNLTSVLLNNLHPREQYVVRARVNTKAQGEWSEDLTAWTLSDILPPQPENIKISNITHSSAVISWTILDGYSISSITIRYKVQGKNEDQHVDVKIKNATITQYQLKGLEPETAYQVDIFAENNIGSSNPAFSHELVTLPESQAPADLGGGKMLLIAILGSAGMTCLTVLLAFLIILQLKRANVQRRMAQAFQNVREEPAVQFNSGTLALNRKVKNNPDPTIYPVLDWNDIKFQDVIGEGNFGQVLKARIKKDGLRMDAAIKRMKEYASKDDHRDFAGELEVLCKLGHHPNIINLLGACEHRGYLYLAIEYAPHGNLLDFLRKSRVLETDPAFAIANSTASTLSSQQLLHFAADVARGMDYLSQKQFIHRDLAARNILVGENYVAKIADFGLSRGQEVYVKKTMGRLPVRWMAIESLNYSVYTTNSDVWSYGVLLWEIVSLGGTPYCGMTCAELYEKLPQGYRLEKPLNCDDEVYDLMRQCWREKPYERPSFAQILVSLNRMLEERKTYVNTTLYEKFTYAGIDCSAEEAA

[14] = target: Tyrosine-protein kinase Lyn (Homo sapiens, UniProt P07948); assay: Inhibition of Lyn
Sequence of Tyrosine-protein kinase Lyn (P07948 whole entry): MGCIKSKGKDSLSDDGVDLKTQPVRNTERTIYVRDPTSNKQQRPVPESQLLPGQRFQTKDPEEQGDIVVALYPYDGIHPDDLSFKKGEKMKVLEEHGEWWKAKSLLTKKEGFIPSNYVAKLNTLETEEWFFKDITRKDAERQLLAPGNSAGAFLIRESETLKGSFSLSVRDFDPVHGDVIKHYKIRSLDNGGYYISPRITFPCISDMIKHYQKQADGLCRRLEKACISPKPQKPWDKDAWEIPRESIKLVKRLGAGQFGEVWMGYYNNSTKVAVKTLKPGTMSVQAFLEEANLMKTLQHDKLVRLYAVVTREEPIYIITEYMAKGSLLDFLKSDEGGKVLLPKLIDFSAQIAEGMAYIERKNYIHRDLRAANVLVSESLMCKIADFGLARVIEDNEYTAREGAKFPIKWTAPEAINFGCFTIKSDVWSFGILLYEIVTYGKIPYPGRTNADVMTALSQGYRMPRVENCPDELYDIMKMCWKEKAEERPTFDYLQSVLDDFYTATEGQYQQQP

Liver microsomes [15] = assay: Metabolic stability assessed as covalent binding in absence of NADPH in human liver microsomes at 10 uM after 1 hr; format: ADME, Microsome; summary of the method: as §5
Aurora kinase A = target: T1, Aurora kinase A (Homo sapiens, UniProt O14965); assay: Inhibition of Aurora A
T1 sequence (O14965 whole entry): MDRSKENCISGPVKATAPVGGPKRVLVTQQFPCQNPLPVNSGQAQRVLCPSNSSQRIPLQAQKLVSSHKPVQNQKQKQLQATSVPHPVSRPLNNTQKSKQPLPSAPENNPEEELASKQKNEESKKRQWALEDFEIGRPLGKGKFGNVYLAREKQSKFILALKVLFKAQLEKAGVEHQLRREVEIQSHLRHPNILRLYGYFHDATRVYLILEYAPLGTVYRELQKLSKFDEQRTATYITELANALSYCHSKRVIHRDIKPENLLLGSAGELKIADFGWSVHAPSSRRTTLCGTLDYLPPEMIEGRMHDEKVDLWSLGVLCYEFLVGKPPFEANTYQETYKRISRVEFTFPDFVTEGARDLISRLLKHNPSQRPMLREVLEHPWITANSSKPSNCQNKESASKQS

[16] = target: Macrophage colony-stimulating factor 1 receptor (Homo sapiens) (UniProt P07333); assay: Inhibition of c-fms
Sequence of Macrophage colony-stimulating factor 1 receptor (Homo sapiens) (P07333 whole entry): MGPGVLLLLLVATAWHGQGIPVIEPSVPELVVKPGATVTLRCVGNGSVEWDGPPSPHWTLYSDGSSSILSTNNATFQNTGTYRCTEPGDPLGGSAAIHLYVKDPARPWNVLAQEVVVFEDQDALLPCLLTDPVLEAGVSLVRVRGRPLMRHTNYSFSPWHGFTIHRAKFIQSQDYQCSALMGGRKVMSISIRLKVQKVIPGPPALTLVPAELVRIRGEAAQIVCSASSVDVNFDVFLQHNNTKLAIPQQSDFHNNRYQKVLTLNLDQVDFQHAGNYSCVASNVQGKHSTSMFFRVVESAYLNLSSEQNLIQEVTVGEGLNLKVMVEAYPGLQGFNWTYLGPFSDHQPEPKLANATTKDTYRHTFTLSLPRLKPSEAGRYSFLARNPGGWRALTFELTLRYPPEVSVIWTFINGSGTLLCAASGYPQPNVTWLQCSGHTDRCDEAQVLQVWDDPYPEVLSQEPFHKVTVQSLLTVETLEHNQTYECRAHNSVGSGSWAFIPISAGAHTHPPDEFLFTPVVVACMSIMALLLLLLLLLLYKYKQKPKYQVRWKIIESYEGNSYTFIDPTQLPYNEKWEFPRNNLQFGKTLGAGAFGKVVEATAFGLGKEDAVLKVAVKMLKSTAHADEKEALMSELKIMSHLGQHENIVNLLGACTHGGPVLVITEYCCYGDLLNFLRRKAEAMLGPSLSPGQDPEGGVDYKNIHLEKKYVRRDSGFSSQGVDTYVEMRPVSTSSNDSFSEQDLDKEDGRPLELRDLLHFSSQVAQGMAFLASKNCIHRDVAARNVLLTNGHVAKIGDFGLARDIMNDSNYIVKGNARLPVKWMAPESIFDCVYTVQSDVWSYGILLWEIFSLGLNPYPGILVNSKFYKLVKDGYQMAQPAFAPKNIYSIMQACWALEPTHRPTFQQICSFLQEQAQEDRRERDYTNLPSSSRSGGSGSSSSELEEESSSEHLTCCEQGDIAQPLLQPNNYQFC

[17] = target: Mast/stem cell growth factor receptor Kit (Homo sapiens) (UniProt P10721); assay: Inhibition of c-Kit
Liver microsomes [18] = assay: Metabolic stability assessed as covalent binding in presence of NADPH and GSH in human liver microsomes at 10 uM after 1 hr; format: ADME, Microsome; summary of the method: as §5
Liver microsomes [19] = assay: Metabolic stability assessed as covalent binding in presence of NADPH and GSH in rat liver microsomes at 10 uM after 1 hr; format: ADME, Microsome; summary of the method: as §5
Liver microsomes [20] = assay: Metabolic stability assessed as covalent binding in presence of NADPH in rat liver microsomes at 10 uM after 1 hr; format: ADME, Microsome; summary of the method: as §5
HUVEC [21] = assay: Inhibition of bFGF-induced proliferation of HUVEC; format: functional, cell-based; settings: Homo sapiens
Summary of the method: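 HUVEC seeded at 3000/well in DMEM with 10% FBS, 22 h; 2 h preincubation with serial compound dilutions, then 50 ng/mL VEGF or 20 ng/mL bFGF for 72 h at 37 °C. Freeze–thaw, CyQuant DNA dye read-out; IC50 by four-parameter logistic fit, averaged over ≥2 experiments.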

[22] = target: Vascular endothelial growth factor receptor 2 (Homo sapiens, UniProt P35968)
[23] = target: Vascular endothelial growth factor receptor 3 (Homo sapiens) (UniProt P35916); assay: Inhibition of human VEGFR3
Rattus norvegicus = assay: Inhibition of VEGF-induced angiogenesis in VEGF-soaked disk implanted in Sprague-Dawley rat cornea assessed as number of blood vessels intersecting the midpoint between disk and limbus after 7 days; format: functional; settings: 168 h
[24] = Cmax in Sprague-Dawley rat at 2 mg/kg, po; format: ADME, organism-based; parameters: dose 2 mg/kg, route oral; settings: in vivo; summary of the method: as §3
[25] = Clearance in Sprague-Dawley rat at 1 mg/kg, iv; format: ADME, organism-based; parameters: dose 1 mg/kg, route intravenous; settings: in vivo; summary of the method: as §3
HUVEC [26] = assay: Inhibition of VEGF-induced proliferation of HUVEC; format: functional, cell-based; settings: Homo sapiens
[27] = target: Platelet-derived growth factor receptor alpha (Homo sapiens) (UniProt P16234); assay: Inhibition of PDGFRalpha
[28] = AUC in VEGF-soaked disk implanted in Sprague-Dawley rat; format: ADME, organism-based; settings: plasma
Liver microsomes [29] = assay: Metabolic stability assessed as covalent binding in absence of NADPH in rat liver microsomes at 10 uM after 1 hr; format: ADME, Microsome; summary of the method: as §5
[30] = Aqueous solubility in 0.01 N Hcl; format: physicochemical
[31] = Intrinsic clearance in human liver microsomes at 1 uM; format: ADME, Microsome; settings: read-out: Stability; summary of the method: as §6
[32] = Volume of distribution at steady state in Sprague-Dawley rat at 0.5 mg/kg, iv; format: ADME, organism-based; parameters: dose 0.5 mg/kg, route intravenous; settings: in vivo, read-out: Vdss; summary of the method: as §2
[33] = Half life in Sprague-Dawley rat at 0.5 mg/kg, iv; format: ADME, organism-based; parameters: dose 0.5 mg/kg, route intravenous; settings: in vivo; summary of the method: as §3
[34] = Clearance in Sprague-Dawley rat at 0.5 mg/kg, iv; format: ADME, organism-based; parameters: dose 0.5 mg/kg, route intravenous; settings: in vivo; summary of the method: as §3
[35] = target: Tyrosine-protein kinase ABL1 (Homo sapiens, UniProt P00519)
[36] = Cmax in Sprague-Dawley rat at 10 mg/kg, po; format: ADME, organism-based; parameters: dose 10 mg/kg, route oral; settings: in vivo; summary of the method: as §3
[37] = Oral bioavailability in Sprague-Dawley rat at 10 mg/kg; format: ADME, organism-based; settings: in vivo; summary of the method: as §1
[38] = Tmax in Sprague-Dawley rat at 10 mg/kg, po; format: ADME, organism-based; parameters: dose 10 mg/kg, route oral; settings: in vivo; summary of the method: as §1
[39] = AUC (0 to infinity) in Sprague-Dawley rat at 10 mg/kg, po; format: ADME, organism-based; parameters: dose 10 mg/kg, route oral, time infinity; settings: plasma; summary of the method: as §3
Mus musculus [40] = assay: Inhibition of VEGF-induced vascular permeability in HEK293 cells expressing mouse recombinant VEGF implanted in CD1 nu/nu mouse assessed as Matrigel plug at 10 mg/kg, po after 6 hrs; format: functional, organism-based; parameters: dose 10 mg/kg; summary of the method: as §4
[41] = target: Receptor-type tyrosine-protein kinase FLT3 (Homo sapiens) (UniProt P36888); assay: Inhibition of Flt3
[42] = target: Tyrosine-protein kinase Fgr (Homo sapiens, UniProt P09769); assay: Inhibition of FGR

Row | Structure (SMILES) | Vd [1] [L/kg] | bioavailability [3] [%] | Tmax [4] [h] | AUC(0-inf) [5] [ng·h/mL] | Selectivity ratio (HUVEC [7]) | half-life [8] [h] | Stability (Liver microsomes [9]) [pmol/mg/h] | IC50 [10] [µM] | IC50 (Aurora kinase B) [µM] | microsomal CLint at 1 µM [11] [µL/min/mg] | IC50 [12] [µM] | Cmax [13] [nM] | IC50 (Angiopoietin-1 receptor) [µM] | IC50 [14] [µM] | Stability (Liver microsomes [15]) [pmol/mg/h] | IC50 (Aurora kinase A) [µM] | Activity [16] | Activity [17] | IC50 (HUVEC [26]) [µM] | microsomal CLint at 1 µM [31] [µL/min/mg] | other results
1 | COCCNC(=O)c1cccc2cc(Oc3ccnc4cc(OC)c(OC)cc34)ccc12 | 1.13 | 99 | 2 | 3770 | >100 | 1.6 | 321 | 1.2 | 0.13 | 48 | 20 | 40 | 25 | 0.275 | 125 | 7.2 | Active | Active | 0.00064 | 32 | IC50 [2]: 0.073 µM; Cp (Mus musculus [6]): 0.2 µM; Stability (Liver microsomes [18]): 1.6 pmol/mg/h; Stability (Liver microsomes [19]): 1.6 pmol/mg/h; Stability (Liver microsomes [20]): 353 pmol/mg/h; IC50 (HUVEC [21]): 1.14 µM; IC50 [22]: 0.012 µM; Activity [23]: Active; ED50 (Rattus norvegicus): 0.04 mg/kg; Cmax [24]: 543 ng/mL; clearance [25]: 8.87 mL/min/kg; Activity [27]: Active; AUC [28]: 0.52 µM·h; Stability (Liver microsomes [29]): 125 pmol/mg/h; solubility [30]: > 200 µg/mL
2 | COCCNC(=O)c1cccc2cc(Oc3ccnc4cc(OC)c(C(N)=O)cc34)ccc12 |  | 12 | 0.3 | 164 | >100 |  |  |  | 0.233 | 95 | 6.7 |  | 8.3 |  |  | 8.3 |  |  | 0.0008 | 4 | Vd [32]: 0.751 L/kg; half-life [33]: 0.31 h; clearance [34]: 50.8 mL/min/kg; IC50 [22]: 0.022 µM; Cmax [24]: 61 ng/mL
3 | COc1cc2nccc(Oc3ccc4c(C(=O)NC5CC5)cccc4c3)c2cc1OC | 1.04 |  |  |  | >100 | 8.4 | 357 | 0.33 | 0.118 | 21 | 20 | 20 | 25 | 0.027 | 1.5 | 2 | Active | Active | 0.00091 | 31 | Activity [2]: Active; IC50 [35]: 0.466 µM; Cmax [36]: 6150 ng/mL; bioavailability [37]: 66%; Tmax [38]: 2.5 h; AUC(0-inf) [39]: 50200 ng·h/mL; Stability (Liver microsomes [18]): 153 pmol/mg/h; Stability (Liver microsomes [19]): 153 pmol/mg/h; Cp (Mus musculus [40]): 1 µM; Stability (Liver microsomes [20]): 60 pmol/mg/h; IC50 (HUVEC [21]): 0.17 µM; Activity [41]: inactive; Activity [23]: Active; ED50 (Rattus norvegicus): 0.01 mg/kg; clearance [25]: 2.18 mL/min/kg; Activity [27]: Active; AUC [28]: 0.32 µM·h; Stability (Liver microsomes [29]): 1.5 pmol/mg/h; IC50 [42]: 0.396 µM; solubility [30]: > 200 µg/mL

From ChEMBL document CHEMBL1144684, “Evaluation of a series of naphthamides as potent, orally active vascular endothelial growth factor receptor-2 tyrosine kinase inhibitors” (J Med Chem, 2008)
